A selection: hits, their analogues and other compounds. The true share with any hit is near 3.9%.
CHOP UPR activ – activators of apoptotic CHOP UPR arm, primary screen, cell-based, CHO-CHOP luciferase reporter, luminescence, uHTS. 0.34% of 330,000 active. AID 449763, 2010. activation, % at 10 µM. UPR activation; percent of tunicamycin response over DMSO baseline;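 active = at 10 µM dose, activation of 40% or more, normalized to positive control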;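 also: 100% = tunicamycin at 10 µg/mL and 0% = DMSO alone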
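Dosing – one dose, 10 µM in 0.5% DMSO · System – CHO-CHOP cells, stable luciferase reporter of PERK-eIF2a-CHOP signalling · Input – 500 cells/well · Control set – tunicamycin 10 µg/mL final as positive, DMSO-only wells as negative · Timing – 6 h compound treatment, 37 °C · Measure – % activation vs tunicamycin · Technique – luminescence read with Steady-Glo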
XBP1 UPR activ – activators of adaptive XBP1 UPR arm, primary screen, cell-based, CHO-XBP1 luciferase reporter, luminescence, uHTS; IRE1-XBP1 UPR activation; percent of tunicamycin response, DMSO as zero; activation, % at 20 µM; 0.33% of 330,000 active; AID 463104, 2010;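 active = versus positive control, 20 µM dose yields 30% or more activation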;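 also: 100% = tunicamycin at 10 µg/mL and 0% = DMSO only wells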
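incubation = overnight seeding at 37 °C, 6 h compound treatment at 37 °C | assay system = CHO-XBP1 cells stably carrying IRE1-XBP1-driven luciferase reporter | input = 1000 cells per well | detection = luciferase luminescence | dosing = single point, 20 µM final compound, 1% DMSO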
tim23-1 inh – growth inhibitors of tim23-1 mutant yeast, primary screen, luminescence, uHTS; S. cerevisiae tim23-1 growth, BacTiter-Glo luminescence, 24 h; inhibition, % at 20 µM; 1.3% of 330,000 active; AID 463212, 2010;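 active = growth inhibition of the mutant yeast at or above 50%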;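 also: temperature-sensitive mutant grown at 25 °C; plate controls were DMSO-treated mutant yeast for no effect and medium wells lacking yeast for full effect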
TIM10 inh – growth inhibitors of isogenic TIM10 control yeast, primary screen, counter-screen for tim10-1 yeast inhibitor project, luminescence, uHTS. S. cerevisiae TIM10 strain growth, BacTiter-Glo luminescence, 24 h. inhibition, % at 10 µM. 1.4% of 330,000 active. AID 463195, 2010;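 active = inhibition of 40% or more at the single tested concentration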;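 also: wild-type TIM10 isogenic control strain grown at permissive 25 °C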
tim10-1 inh – growth inhibitors of tim10-1 mutant yeast, primary screen, luminescence, uHTS | S. cerevisiae tim10-1 ts strain growth, BacTiter-Glo, 24 h | inhibition, % at 20 µM | 2.2% of 330,000 active | AID 463190, 2010;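 active = inhibition of at least 40%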;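 also: mutant grown at 25 °C; 0% = DMSO wells with yeast and 100% = wells holding no yeast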
tim10-1 confirm – growth inhibitors of tim10-1 mutant yeast, confirmation, single concentration, luminescence, S. cerevisiae. shares compounds with tim10-1 inh. S. cerevisiae tim10-1 ts strain growth, BacTiter-Glo, 24 h. inhibition, % at 20 µM. 56% of 7,400 active. AID 463213, 2010;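 active = inhibition of yeast growth at or above a set limit in either of two repeat tests at 20 µM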;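 also: tim10-1 mutant grown at permissive 25 °C to find synthetic lethal compounds; 0% = DMSO yeast wells and 100% = medium wells without yeast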
The depositor's hits bear a star; / = no result given.

SMILES | CHOP UPR activ | XBP1 UPR activ | tim23-1 inh | TIM10 inh | tim10-1 inh | tim10-1 confirm
CCOC(=O)C1NN=C(C(=O)c2ccccc2)C1c1ccc(Cl)cc1 (configuration not stated) | -0.3 | 3.2 | 29.3 | 8.9 | 42.7* | 18.9
O=C(Nc1cccc(C(F)(F)F)c1)N1CCN(C(=O)Nc2cccc(C(F)(F)F)c2)CC1 | -1.2 | 1.0 | -4.3 | 7.2 | -2.7 | /
COc1ccc(N(C)C(=O)C2CCN(S(=O)(=O)c3cccc4nonc34)CC2)c(OC)c1 | 0.7 | -4.0 | 16.4 | 8.7 | 29.2 | /
CC(=O)c1ccc(NC(=S)Nc2cccc3ccccc23)cc1 | 4.6 | -5.5 | 22.9 | 28.9 | 40.7* | 22.0
Clc1cccc(C2Nc3cccc4cccc(c34)N2)c1Cl | 0.0 | 2.1 | 48.5 | 26.4 | 41.7* | 57.7*
O=C(OCC(=O)N1CCN(c2ccccc2)CC1)C1CCCN1S(=O)(=O)c1ccc(Cl)cc1 (configuration not stated) | 2.5 | -3.6 | 24.2 | 4.1 | 9.2 | /
COc1ccc(OC)c2sc(N3CCCCC3)nc12 | 4.0 | 3.4 | 26.3 | 21.4 | 43.0* | 24.6
COc1ccc(/C=C/C(=O)c2cc(Br)ccc2O)cc1OC | 0.8 | 1.4 | 18.2 | 22.2 | 19.6 | /
COc1cccc(OC(=O)N2CCOCC2)c1 | 3.6 | -0.5 | 12.0 | 6.6 | -3.3 | /
CSc1ccccc1OCc1cc(C(=O)N2CCN(c3ncccn3)CC2)no1 | 2.0 | -1.7 | 44.6 | 33.4 | 46.3* | 29.2
O=C(Nc1ccccc1F)c1ccc2c(c1)CCN2S(=O)(=O)c1ccccc1 | 0.1 | -7.4 | 36.1 | 22.6 | 40.5* | 16.2
COc1ccc(CN(Cc2ccccn2)S(=O)(=O)c2ccc(-n3cnnn3)cc2)cc1 | 0.6 | -1.4 | 3.2 | 7.4 | 40.1* | 8.6
CC(=O)C1=C(C)OC(N)=C(C#N)C1c1cc2cccc(C)c2nc1Cl (configuration not stated) | -0.4 | -1.6 | 32.1 | 19.8 | 45.6* | 24.9
NS(=O)(=O)c1ccc(CCNC(=O)C2CCCN2S(=O)(=O)c2cccc3nsnc23)cc1 (configuration not stated) | -0.9 | -2.9 | 3.3 | -0.7 | -3.7 | /
COc1cc(/C=C2\C(=N)N3N=C(S(=O)(=O)CC(C)C)SC3=NC2=O)ccc1OC(=O)c1ccco1 | 0.4 | -2.9 | 18.7 | 13.6 | 41.4* | 4.7
CCOc1ccc(N2CC(C(=O)Nc3ccccc3C(=O)NC3CC3)CC2=O)cc1 (configuration not stated) | -0.1 | -2.9 | 6.7 | -12.4 | -6.1 | /
COc1ccc(-c2oc(=O)c3cc(OC)c(OC)cc3c2C#C[C@]2(O)CC[C@H]3[C@@H]4CCc5cc(OC)ccc5[C@H]4CC[C@@]32C)cc1 | 1.6 | -2.3 | 10.4 | 2.3 | 8.3 | /
COc1cc(Nc2nc3ccccc3nc2NS(=O)(=O)c2ccc([N+](=O)[O-])cc2)cc(OC)c1OC | 5.4 | 0.0 | 37.9 | 22.2 | 45.8* | 34.6*
CCOc1c(C=C(C#N)C#N)c2ccccc2n1CC | -0.7 | -2.0 | 40.6 | 6.9 | 41.6* | 26.9
Cc1ccc(NC(=O)CSCC(=O)N(CCC(C)C)c2c(N)n(Cc3ccccc3)c(=O)[nH]c2=O)cc1 | -0.6 | -0.4 | -7.0 | -1.2 | -21.7 | /
COc1ccccc1NC(=S)NC(C)=O | -0.4 | -0.3 | -16.3 | -7.2 | -13.8 | /
Cc1cc(OCC(=O)N2CCC(C(=O)O)CC2)c2c(C)c(C)c(=O)oc2c1 | -0.8 | -3.1 | -12.3 | -1.7 | -1.8 | /
COc1cccc(-n2c(=O)n(Cc3ccccc3)c(=O)c3[nH]cnc32)c1 | 1.2 | 1.1 | -1.7 | 6.2 | -1.7 | /
O=[N+]([O-])c1cc(Cl)ccc1N1CCN(c2ccccc2O)CC1 | 1.5 | -2.8 | 37.2 | 39.8 | 58.6* | 52.6*
CN(Cc1ccccc1F)C(=O)c1ccccc1Sc1ccccc1C#N | 3.6 | -6.2 | 43.9 | 21.3 | 27.2 | /
Cc1c(/C=N/NC(N)=O)c2ccccn2c1C(=O)c1ccncc1 | -2.8 | 1.5 | 13.3 | -7.8 | 9.5 | /
CCCn1c(CCNC(=O)c2ccco2)nc2ccccc21 | 1.5 | -3.0 | 3.3 | -4.9 | 3.1 | /

Screening data: PubChem, Sanford-Burnham Center for Chemical Genomics
